System: MS2 coat protein
Assay: apparent Kd, MS2 coat protein; higher = weaker binding; RNA-MaP array; FMN 200 µM where present
Method in brief: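 Binding was read on Illumina sequencing-chip clusters where stalled E. coli RNA polymerase had transcribed each design. A titration of SNAP-549-labelled MS2 coat protein began at 0.7 or 1.5 nM and doubled to 3 µM, once without ligand and once with constant ligand, in 100 mM Tris-HCl pH 7.5, 80 mM KCl, 4 mM MgCl2, BSA, DTT, yeast tRNA and Tween-20. The apparent Kd is the median of filtered per-cluster binding-curve fits, based on green signal normalised to red-channel RNA signal and control-cluster median Fmax.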

[1] = designed as: OFF switch for flavin mononucleotide, no ligand
[2] = ligand present: flavin mononucleotide, designed as: OFF switch for flavin mononucleotide
[3] = designed as: ON switch for flavin mononucleotide, no ligand
[4] = ligand present: flavin mononucleotide, designed as: ON switch for flavin mononucleotide

Sequence	apparent Kd [1]	apparent Kd [2]	apparent Kd [3]	apparent Kd [4]
CCCGCUGCUGUGAGGAUAUGCCUGUGGGUGCGUGGGUAGAAGGCACAUGAGGAUCACCCAUGUCCUGCGGCUCC	366 nM	244 nM		
CCCUAGGUAGGAUAUACUUGGGCUCGGCUGAUGUGCCUAAAACAUGAGGAUCACCCAUGUAGAAGGACUAAGGC	12.4 nM	10.8 nM		
CCCUAGGUAGGAUAUACUUGGGCUCGGCUGAUGUGCUUAAAACAUGAGGAUCACCCAUGUAGAAGGACUAAGGC	15.3 nM	12.9 nM		
CCCUCAACAUGAGGAUCACCCAUGUAGGAUAUCGCUAUUGUAAUCAUGAAACAUGAUUACAAUAGCGAGAAGGACAUAUGUGGG	106 nM	49.8 nM		
CCGAUAAUGUAGGAUAUCGUAUCGGAGACGAUACGAGAAGGACAAACAUGAGGAUCACCCAUGUUCCUUAACGG	16.6 nM	19.9 nM		
CCGAUGGUAUACUAGGAUAUGGGCGCCCUUACAUGAGGAUCACCCAUGUUUACACAAAUCCGCGGCCAGAAGGAGUUCAUGGGAG			184 nM	133 nM
CCGCCCUGAGGAUAUCCACCCUCAUACAUGAGGAUCACCCAUGUUCACCCUUGGGUUCCCGGAGAAGGCAGCUUUC	347 nM	393 nM		
CCGCCCUGGAGAGGAUAUGAUCCGUACUAAAGGUCAGAAGGCUCCGAGUUACAUGAGGAUCACCCAUGUAGGGCGGAAAAUAUG			6.3 nM	5.25 nM
CCGCUGUCAGGAUAUCGUGCAUACAACGAAAGUUCUAUGUGCGAGAAGGGACAUGAGGAUCACCCAUGUUUCCG	16.6 nM	25.8 nM		
CCGGAAAUAGAGGAUAUCGUACUGGAUACAGUACGAGAAGGCUAUACAUGAGGAUCACCCAUGUGUCCUACCGG	16.9 nM	36 nM		
CCGGAAAUGGAGGAUAUAGGAGUCGAUAGACACCUAGAAGGUCAUACAUGAGGAUCACCCAUGUGUCCUACCGG	17.2 nM	19.1 nM		
CCGGAAGUAGAGGAUAUAGGAGUCGAUAGACUCCUAGAAGGCUAUACAUGAGGAUCACCCAUGUGUCCUACCGG	19.6 nM	31 nM		
CCGGAUAUGCAGGAUAUCGUAACGGAAACGUUACGAGAAGGGUAUACAUGAGGAUCACCCAUGUGUCCUACCGG	28.1 nM	32.3 nM		
CCGGAUAUGCAGGAUAUCGUAUCGGAAACGAUACGAGAAGGGUAUACAUGAGGAUCACCCAUGUGUCCUACCGG	23 nM	33.1 nM		
CCGGAUAUGCAGGAUAUCGUAUCGGAGACGAUACGAGAAGGGUAUACAUGAGGAUCACCCAUGUGUCCUACCGG	26.4 nM	32.1 nM		
CCGGGAAUAUUAAAUACCUCAACAUGAGGAUCACCCAUGUUGCAGGAUAUCAAUGAGUUGGAAAAUGAGAAGGGCAGCGGGAGA	5.81 nM	7.34 nM		
CCGUAAAAUGGAGGAUAUGGAGCCUUAUUGGCUCCAGAAGGUCAUAAAACAUGAGGAUCACCCAUGUCGGCGGUCAAUAGACCG			47.9 nM	20.2 nM
CCGUAGGGAGGAUAUCCAAUAUAUGACAUGAGGAUCACCCAUGUUUCCACUCGUACCUCCGGAGAAGGCCCAUCCC	24.9 nM	22.3 nM		
CCGUGAAGGACAGGAUAUGGACAUGAGGAUCACCCAUGUACAUGGGAAUAUAUACUGAAUUUAUACUAGAAGGGUUACAUAAAU	21.8 nM	19.4 nM		
CCGUGAGCAGGAUAUACAUGAGGAUCACCCAUGUCCGAUCCAAACAUGGGAAAAGAAGGUAGAAGGGUUUGAGG	28.5 nM	36.1 nM		
CCGUUGAUGGGACAGGAUAUGACUGUCGUCACAUGAGGAUCACCCAUGUCCCGGCAAUGCCACCGUUAGAAGGGUCCCGUCUCGG			16 nM	15.9 nM
CCGUUGGGCUAGAAGGCUCCGGGAGGACCGCGGAGAGGAUAUAGCACAUGAGGAUCACCCAUGUGGUAUGACCUUAUGUAUUCA	33.6 nM	65.1 nM		
CCUAGUUGGUAAGGAUAUCCUACACUAUUCUGACCCGUGCAAGCUACAUGAGGAUCACCCAUGUGGGAGAAGGUGCGUCAACGC	13.8 nM	15.2 nM		
CCUAUGUGAGGAUAUCACUGGUCUUUUCAUUGGAUGAUUAGUGAGAAGGCACAUGAGGAUCACCCAUGUCGGUG	28.9 nM	24.2 nM		
CCUCAGUAAGGAUAUCAGCUUAGGAGGUUGGUAAUGAGAGCUGAGAAGGUACAUGAGGAUCACCCAUGUUAGUU	30.6 nM	76.4 nM		
CCUCAGUAAGGAUAUCAGCUUAUGGAGGUGGUAAUGAGAGCUGAGAAGGUACAUGAGGAUCACCCAUGUUAGUU	57 nM	102 nM		
CCUCCACAUGAGGAUCACCCAUGUCAGGAUAUCGUGUGUGCGUUUUCGGUCUUUCGCGCGAGAAGGGACGUCUG	30.6 nM	34.9 nM		
CCUCCCUGAGGAUAUCCACCCUCAUACAUGAGGAUCACCCAUGUUCAACCCUGGGUACCCGGAGAAGGCAGAUUUC	116 nM	175 nM		
